Laboratory results: publication PMC10278071 (ACS Chemical Biology, 2023)
Read-outs that look alike come from different tables or passages of the source.

How the values were obtained:
DNMT3B = details: read-out: IC50 DNMT3B; cited from earlier work
DNMT3A [1] = details: read-out: IC50 DNMT3A; cited from earlier work
DNMT1 = details: cited from earlier work
DNMT3B-3L complex [2] = molecular target: T1, DNMT3B-3L complex (Homo sapiens, UniProt Q9UBC3); assay: Inhibition kinetics assay; format: biochemical; details: for mode of inhibition versus SAM (Lineweaver–Burk): constant Vmax, increased Km upon inhibitor binding
C4–2 cells [3] = assay: C4–2 cell growth with harmine and bicalutamide; format: cell-based, human; details: bicalutamide 10 μM, harmine 7 μM, alone or combined, after 6–8 days
DYRK1A = details: read-out: IC50 DYRK1A; cited from earlier work
DU145 cells = assay: Quantitative real-time PCR of hypermethylated genes; format: cell-based, human; details: DU145, 10 μM, 16 h, normalized to 18S rRNA
In short: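 DU145 cells (RPMI 1640, 10% FBS) treated with test compound at 0 or 10 μM for 16 h. Total RNA extracted with TRIzol and DNase-treated; 5 μg reverse-transcribed. SYBR Green qPCR with two-step cycling. Expression normalized to 18S rRNA, reported as fold change versus untreated cells. Student's t-test between groups.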

C4–2 cells [4] = assay: Western blot of caspase-3 and Bcl-2 after harmine treatment; format: cell-based, human; details: 50 and 100 μM harmine, 24 h, serum-free
Cdk2/cyclin A = details: read-out: IC50 Cdk2/cyclin A; cited from earlier work
[5] = molecular target: acetylcholine esterase (AChE); details: read-out: IC50 AChE; cited from earlier work
murine DNMT3a = details: read-out: IC50 murine DNMT3a; library screening; cited from earlier work
C4–2 cells [6] = assay: Annexin V and PI staining flow cytometry apoptosis assay; format: cell-based, human; details: 24 h
In short: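 C4–2 cells starved 24 h, then exposed 24 h in serum-free medium to test compound at 0, 50 or 100 μM. Cells washed twice in ice-cold PBS and resuspended at 2 × 10^6 cells/mL in binding buffer (10 mM HEPES pH 7.4, 150 mM NaCl, 2.5 mM CaCl2). Stained with APC-annexin V plus PI, then analysed by flow cytometry with compensation for spectral overlap.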

Cdk5/p25 = details: read-out: IC50 Cdk5/p25; cited from earlier work
DNMT3B-3L = DNMT3B-3L (Homo sapiens, UniProt Q9UBC3); assay: Isothermal titration calorimetry; format: binding
In short: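 Purified DNMT3B-3L complex at 0.02 mM in 20 mM Tris-HCl pH 8.0, 100 mM NaCl, 0.2 mM TCEP. Titrated with 7 μL injections of 0.52 mM test compound. Ligand-into-buffer heat subtracted. Independent binding model fitted to give n, Kd, ΔH and ΔS. Triplicate.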

DNMT3B-3L complex [7] = molecular target: T1, DNMT3B-3L complex; assay: Intrinsic tryptophan fluorescence spectroscopy titration; format: binding
In short: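 His-tagged DNMT3B (571–853) and DNMT3L (179–379), co-lysed from E. coli Rosetta2(DE3)pLysS and tag-cleaved, 1 μM complex. Titrated with test compound 0–80 μM at 25 °C. Excitation 280 nm, emission 300–450 nm, slit 5 nm. Buffer titrations subtracted as background. Intensity change fitted by nonlinear one-site specific binding. Three independent experiments.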

Cdk1/cyclin B = details: read-out: IC50 Cdk1/cyclin B; cited from earlier work
DNMT3A [8] = details: read-out: IC50 DNMT3A; cited from earlier work; remark: listed apart in the source
human DNMT1 = details: read-out: IC50 human DNMT1; cited from earlier work

Oc1ccc(/C=C/c2cc(O)cc(O)c2)cc1 [resveratrol]
IC50 (DNMT3B): 65 µM
IC50 (DNMT3A [1]): 105 µM
inhibitory activity on DNMT1 (DNMT1): no inhibitory activity
Ki (DNMT3B-3L complex [2]): 23.6 ± 4.17 µM
mode of inhibition versus SAM (Lineweaver–Burk) (DNMT3B-3L complex [2]): competitive inhibitors

CC(O)(CS(=O)(=O)c1ccc(F)cc1)C(=O)Nc1ccc(C#N)c(C(F)(F)F)c1 (stereo not drawn) [bicalutamide]
reduction of number of viable cells / cell proliferation (C4–2 cells [3]): 17%

COc1ccc2c(c1)[nH]c1c(C)nccc12 [harmine]
reduction of number of viable cells / cell proliferation (C4–2 cells [3]): 40%
mRNA levels of DNMT3A and DNMT3B genes (DU145 cells): did not result in significant changes
Bcl-2 protein levels (C4–2 cells [4]): decreased Bcl-2 protein levels
levels of cleaved caspase-3 (C4–2 cells [4]): increased the levels of cleaved caspase-3
IC50 (Cdk2/cyclin A): 33 µM
IC50 [5]: 9.05 µM
IC50 (murine DNMT3a): 2.3 µM
cell apoptosis (Annexin V and PI staining) (C4–2 cells [6]; 0, 50, 100 μM harmine): induced cell apoptosis
IC50 (Cdk5/p25): 20 µM
Kd (DNMT3B-3L): 3.35 ± 0.3 µM
mode of inhibition versus SAM (Lineweaver–Burk) (DNMT3B-3L complex [2]): competitive inhibitors
Kd (DNMT3B-3L complex [7]): 3.48 ± 1.95 µM
IC50 (Cdk1/cyclin B): 17 µM

Nc1ncnc2c1ncn2[C@@H]1O[C@H](C[C@@H](N)CC[C@H](N)C(=O)O)[C@@H](O)[C@H]1O [sinefungin]
IC50 (DNMT3A [8]): 1.8 µM
